Test results published in ChEMBL document CHEMBL3872285, “Discovery of a Potent, Selective, and Orally Available PI3Kδ Inhibitor for the Treatment of Inflammatory Diseases” (ACS Med Chem Lett, 2017).

Tests used:
[1] = target: PI3-kinase p110-delta/p85-alpha (Homo sapiens, UniProt O00329); assay: Inhibition of full length recombinant human N-terminal His6-tagged PI3K p110delta/human p85alpha expressed in baculovirus infected sf21 cells using PIP2 as substrate preincubated for 30 mins followed by substrate addition by HTRF assay
Chain of PI3-kinase p110-delta/p85-alpha (P27986 whole entry, one chain of several): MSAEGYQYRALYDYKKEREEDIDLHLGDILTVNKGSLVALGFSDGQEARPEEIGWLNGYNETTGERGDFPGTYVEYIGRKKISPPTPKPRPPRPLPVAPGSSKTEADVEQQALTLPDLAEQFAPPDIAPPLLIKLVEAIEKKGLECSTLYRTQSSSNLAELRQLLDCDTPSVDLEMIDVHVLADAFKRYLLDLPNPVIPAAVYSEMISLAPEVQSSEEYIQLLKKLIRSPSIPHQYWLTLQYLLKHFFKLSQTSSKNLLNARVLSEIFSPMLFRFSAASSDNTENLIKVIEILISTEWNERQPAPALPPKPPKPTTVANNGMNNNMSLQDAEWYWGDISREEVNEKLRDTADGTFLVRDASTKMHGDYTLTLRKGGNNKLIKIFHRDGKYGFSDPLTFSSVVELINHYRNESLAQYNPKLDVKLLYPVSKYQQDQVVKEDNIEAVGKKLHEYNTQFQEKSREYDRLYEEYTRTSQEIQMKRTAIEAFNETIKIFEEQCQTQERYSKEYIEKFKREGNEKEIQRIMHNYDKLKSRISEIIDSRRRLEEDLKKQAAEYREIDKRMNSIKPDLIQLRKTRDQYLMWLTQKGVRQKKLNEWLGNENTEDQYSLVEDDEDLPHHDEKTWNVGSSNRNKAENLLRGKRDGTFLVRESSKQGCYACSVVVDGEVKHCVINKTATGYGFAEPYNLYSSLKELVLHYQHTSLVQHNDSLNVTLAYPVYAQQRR

[2] = Drug metabolism in human liver microsomes assessed as disappearance of parent compound at 5 uM after 30 mins in presence of NADPH by UPLC-MS/MS analysis
[3] = Drug metabolism in rat liver microsomes assessed as disappearance of parent compound at 5 uM after 30 mins in presence of NADPH by UPLC-MS/MS analysis
[4] = target: T1, Phosphatidylinositol 4,5-bisphosphate 3-kinase catalytic subunit delta isoform (Homo sapiens, UniProt O00329); assay: Inhibition of PI3Kdelta in human THP1 cells assessed as reduction in MCSF-stimulated akt phosphorylation at Thr308 preincubated for 30 mins followed by MCSF stimulation for 3 mins by ELISA; type: cell-based, THP-1
T1 sequence (O00329 whole entry): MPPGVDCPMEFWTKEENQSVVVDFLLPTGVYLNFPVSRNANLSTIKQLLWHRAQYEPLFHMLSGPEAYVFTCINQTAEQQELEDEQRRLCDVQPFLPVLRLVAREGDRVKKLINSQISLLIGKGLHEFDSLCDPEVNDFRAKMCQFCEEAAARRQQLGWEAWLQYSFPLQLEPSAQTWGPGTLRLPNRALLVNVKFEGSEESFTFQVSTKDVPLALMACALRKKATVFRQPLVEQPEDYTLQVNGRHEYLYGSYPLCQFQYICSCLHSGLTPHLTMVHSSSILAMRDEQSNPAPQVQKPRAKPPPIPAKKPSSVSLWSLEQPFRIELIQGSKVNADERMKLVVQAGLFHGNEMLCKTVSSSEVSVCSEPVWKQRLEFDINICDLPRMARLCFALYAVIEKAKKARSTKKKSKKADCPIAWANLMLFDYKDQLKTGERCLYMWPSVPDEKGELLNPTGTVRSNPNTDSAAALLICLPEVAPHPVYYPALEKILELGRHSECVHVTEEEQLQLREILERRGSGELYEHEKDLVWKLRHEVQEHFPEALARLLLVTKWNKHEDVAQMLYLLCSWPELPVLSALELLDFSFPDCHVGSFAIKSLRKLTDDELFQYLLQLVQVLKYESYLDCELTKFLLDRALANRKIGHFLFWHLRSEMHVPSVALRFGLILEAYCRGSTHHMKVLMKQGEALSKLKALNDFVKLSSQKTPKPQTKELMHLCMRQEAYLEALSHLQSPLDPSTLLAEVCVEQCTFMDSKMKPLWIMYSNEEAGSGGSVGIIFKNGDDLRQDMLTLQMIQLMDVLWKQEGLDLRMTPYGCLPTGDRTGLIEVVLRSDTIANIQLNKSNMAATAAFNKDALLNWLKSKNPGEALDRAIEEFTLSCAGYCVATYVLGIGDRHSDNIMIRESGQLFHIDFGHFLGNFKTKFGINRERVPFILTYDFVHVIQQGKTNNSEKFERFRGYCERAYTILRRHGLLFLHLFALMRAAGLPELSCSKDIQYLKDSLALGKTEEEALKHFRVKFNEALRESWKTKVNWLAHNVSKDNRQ
Outline: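 THP-1 cells exposed to compound for 30 min, then stimulated with MCSF at EC80 for 3 min; lysates assayed by ELISA for pAkt (Thr308).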

[5] = Clearance in Wistar rat at 1 mg/kg, iv; details: in vivo
[6] = AUC in Wistar rat at 1 mg/kg, iv; type: ADME, organism-based; details: in vivo
Outline: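 Wistar rats received a single 1 mg/kg intravenous dose. Plasma samples were collected and AUC was calculated from them, along with half-life, clearance and steady-state volume of distribution. Values are means of two animals (n=2).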

[7] = Volume of distribution at steady state in Wistar rat at 1 mg/kg, iv; type: ADME, organism-based; details: in vivo, read-out: Vdss
[8] = Half life in Wistar rat at 1 mg/kg, iv; type: ADME, organism-based; details: in vivo
[9] = Oral bioavailability in Wistar rat at 1 mg/kg administered via gavage; type: ADME, organism-based; details: in vivo
[10] = AUC in Beagle dog at 1 mg/kg, iv through bolus administration; type: ADME, organism-based, Canis lupus familiaris; details: in vivo
[11] = Apparent volume of distribution in Beagle dog at 1 mg/kg, iv through bolus administration; type: ADME, organism-based, Canis lupus familiaris; details: in vivo, read-out: Vz
[12] = Apparent volume of distribution in Wistar rat at 1 mg/kg, iv; type: ADME, organism-based; details: in vivo, read-out: Vz
[13] = Half life in Beagle dog at 1 mg/kg, iv through bolus administration; type: ADME, organism-based, Canis lupus familiaris; details: in vivo
[14] = tested on: Rattus norvegicus; assay: In vivo inhibition of PI3Kdelta in Wistar rat assessed as reduction in ConA-induced increase in plasma IL2 production administered through oral gavage 1 hr prior to ConA measured 90 mins post ConA challenge by ELISA; type: functional; details: read-out: ID50 (the source's name)
[15] = tested on: Rattus norvegicus; assay: Anti-inflammatory activity in Brown Norway rat assessed as reduction in OVA-induced eosinophil infilteration to bronchoalveolar lavage administered orally bid 1 hr prior to OVA challenge on day 14 and 6 hrs post OVA challenge on day 21 measured 24 hrs post last OVA challenge by microscopic method; type: functional; details: po, read-out: ID50 (the source's name)
[16] = Clearance in Beagle dog at 1 mg/kg, iv through bolus administration; details: in vivo

| SMILES | IC50 [1] [nM] | metabolised at 0.5 h, 5 µM [2] [%] | metabolised at 0.5 h, 5 µM [3] [%] | IC50 [4] [nM] | further results |
| --- | --- | --- | --- | --- | --- |
| Cc1ccccc1-n1c(Cn2cnc3c(N)ncnc32)nn2ccc(C)c2c1=O | 110 |  |  |  |  |
| CC[C@@H](Nc1ncnc2[nH]cnc12)c1nn2cccc2c(=O)n1-c1ccccc1 | 1800 | 30 | 32 |  |  |
| C[C@H](Nc1ncnc(N)c1C#N)c1nn2ccc(F)c2c(=O)n1-c1ccccc1 | 1.1 | 13 | 9 | 3.8 |  |
| C[C@H](Nc1ncnc2[nH]cc(F)c12)c1nn2cccc2c(=O)n1-c1ccccc1 | 9 | 58 | 48 | 47 |  |
| N#Cc1c(N)ncnc1NC1(c2nn3cccc3c(=O)n2-c2ccccc2)CC1 | 3400 |  |  |  |  |
| N#Cc1c(N)ncnc1N[C@@H](CCO)c1nn2cccc2c(=O)n1-c1ccccc1 | 4.8 | 7 |  | 16 | clearance [5]: 36.8 mL/min/kg; AUC [6]: 450 ng·h/mL; Vd [7]: 1.6 L/kg; half-life [8]: 1.1 h |
| C[C@H](Nc1ncnc(N)c1C#N)c1nn2cccc2c(=O)n1-c1ccccc1 |  | 24 | 15 |  | clearance [5]: 43.5 mL/min/kg; AUC [6]: 386 ng·h/mL; Vd [7]: 1.9 L/kg; half-life [8]: 0.9 h |
| Cc1ccc2c(=O)n(-c3ccccc3)c([C@H](C)Nc3ncnc(N)c3C#N)nn12 | 8.8 | 82 | 54 | 11 |  |
| C[C@H](Nc1ncnc2[nH]ccc12)c1nn2cccc2c(=O)n1-c1ccccc1 | 52 | 49 | 44 | 150 |  |
| CC[C@H](Nc1ncnc2[nH]cnc12)c1nc2cccc(F)c2c(=O)n1-c1ccccc1 [IDELALISIB] |  |  |  |  | bioavailability [9]: 68%; AUC [10]: 924 ng·h/mL; Vd [11]: 2.5 L/kg; Vd [12]: 2.2 L/kg; half-life [13]: 1.6 h; AUC [6]: 512 ng·h/mL; half-life [8]: 0.8 h; ED50 [14]: 1.6 mg/kg; ED50 [15]: 15 mg/kg |
| C[C@H](Nc1nc(N)nc(N)n1)c1nn2cccc2c(=O)n1-c1ccccc1 | 91 | 33 | 25 | 76 |  |
| C[C@H](Nc1ncnc(N)c1C#N)c1nn2c(C(F)(F)F)ccc2c(=O)n1-c1ccccc1 | 71 |  |  | 380 |  |
| Cc1ccn2nc([C@H](C)Nc3ncnc(N)c3C#N)n(-c3ccccc3)c(=O)c12 | 1.1 | 80 | 44 | 1.6 |  |
| C[C@H](Nc1ncnc(N)c1C#N)c1nn2ccnc2c(=O)n1-c1ccccc1 | 57 | 23 | 14 | 210 |  |
| N#Cc1c(N)ncnc1N1CCC[C@H]1c1nn2cccc2c(=O)n1-c1ccccc1 | 4.6 | 48 | 46 | 6.6 |  |
| CC[C@H](Nc1ncnc2[nH]cnc12)c1nn2cccc2c(=O)n1-c1ccccc1 | 25 | 49 | 38 |  |  |

| SMILES | IC50 [1] [nM] | metabolised at 0.5 h, 5 µM [2] [%] | metabolised at 0.5 h, 5 µM [3] [%] | IC50 [4] [nM] | further results |
| --- | --- | --- | --- | --- | --- |
| C[C@H](Nc1ncnc(N)c1C#N)c1nn2c(C#N)ccc2c(=O)n1-c1ccccc1 | 4 | 22 | 24 | 11 |  |
| N#Cc1c(N)ncnc1NC(CC(F)(F)F)c1nn2cccc2c(=O)n1-c1ccccc1 (stereo not given) | 610 |  |  | 1600 |  |
| C[C@H](Nc1cc(N)ncn1)c1nn2cccc2c(=O)n1-c1ccccc1 | 1200 |  |  |  |  |
| N#Cc1c(N)ncnc1N1CC(F)(F)C[C@H]1c1nn2cccc2c(=O)n1-c1ccccc1 | 31 | 35 | 30 | 370 |  |
| C[C@H](Nc1ncnc(N)c1C#N)c1nn2ccc(CO)c2c(=O)n1-c1ccccc1 | 4.3 | 23 | 7 | 35 |  |
| C[C@H](Nc1ncnc(N)c1C#N)c1nn2ccc(C(F)(F)F)c2c(=O)n1-c1ccccc1 | 3 | 37 | 16 |  | bioavailability [9]: 113%; AUC [10]: 3940 ng·h/mL; clearance [5]: 8.6 mL/min/kg; Vd [11]: 1.5 L/kg; Vd [12]: 2.4 L/kg; half-life [13]: 4.2 h; AUC [6]: 2040 ng·h/mL; clearance [16]: 4.2 mL/min/kg; half-life [8]: 3.3 h |
| C[C@H](Nc1ncnc2[nH]cnc12)c1nn2cccc2c(=O)n1-c1ccccc1 | 10 | 30 | 18 | 7 |  |
| N#Cc1c(N)ncnc1NC(CO)c1nn2cccc2c(=O)n1-c1ccccc1 (single isomer, unassigned) | 13 | 31 | 24 | 51 |  |
| C[C@H](Nc1nc(N)nc2[nH]cnc12)c1nn2cccc2c(=O)n1-c1ccccc1 | 3.1 | 26 | 30 | 6.5 |  |
| C[C@H](Nc1ncnc(N)c1C(F)(F)F)c1nn2cccc2c(=O)n1-c1ccccc1 | 12 | 43 | 51 |  |  |
| Cc1ccn2nc(C(C)n3cnc4c(N)ncnc43)n(-c3ccccc3)c(=O)c12 (stereo not given) | 75 |  |  |  |  |
| CC[C@H](Nc1ncnc(N)c1C#N)c1nn2cccc2c(=O)n1-c1ccccc1 | 11 | 32 | 32 | 18 |  |
| C[C@H](Nc1ncnc(N)c1F)c1nn2cccc2c(=O)n1-c1ccccc1 | 73 |  |  | 210 |  |
| C[C@H](Nc1ccnc2ccnn12)c1nn2cccc2c(=O)n1-c1ccccc1 | 60 | 86 | 100 |  |  |
| C[C@H](Nc1ncnc(N)c1C#N)c1nn2cc(F)cc2c(=O)n1-c1ccccc1 | 17 | 34 | 23 | 51 |  |
